Calls of active or inactive are those of the source. No cut-off for these calls is given here.
Columns and labels:
[1] = target: T1, Sterol O-acyltransferase 1 (Rattus norvegicus, UniProt O70536); assay: In vitro potency was determined using Acyl coenzyme A:cholesterol acyltransferase in liver microsomes from rats; set-up: species or system Microsome
T1 sequence (O70536 whole entry): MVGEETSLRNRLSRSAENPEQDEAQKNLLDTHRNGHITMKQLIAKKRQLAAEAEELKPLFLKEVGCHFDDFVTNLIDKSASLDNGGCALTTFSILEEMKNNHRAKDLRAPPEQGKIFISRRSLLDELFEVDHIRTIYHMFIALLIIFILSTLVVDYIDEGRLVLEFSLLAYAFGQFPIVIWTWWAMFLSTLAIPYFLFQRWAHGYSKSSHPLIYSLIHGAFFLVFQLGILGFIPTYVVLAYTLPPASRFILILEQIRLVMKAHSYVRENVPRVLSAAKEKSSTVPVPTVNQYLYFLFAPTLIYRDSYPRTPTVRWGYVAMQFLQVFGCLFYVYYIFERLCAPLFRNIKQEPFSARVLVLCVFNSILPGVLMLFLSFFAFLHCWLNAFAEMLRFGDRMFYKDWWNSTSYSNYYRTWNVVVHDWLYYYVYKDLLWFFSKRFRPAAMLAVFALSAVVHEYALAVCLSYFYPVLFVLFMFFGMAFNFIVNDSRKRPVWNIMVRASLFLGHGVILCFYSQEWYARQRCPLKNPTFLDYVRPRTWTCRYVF
Summary of the method: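 Enzyme source was liver microsomes prepared from chow-fed Sprague-Dawley rats, assayed for ACAT activity by the Billheimer method. IC50 was determined.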

[2] = target: T2, Bile salt-activated lipase (Bos taurus) (UniProt P30122); assay: Dose required for 50 percent inhibition of Pancreatic cholesterol esterase in vitro in rats at 300 uM; No effect
T2 sequence (whole entry): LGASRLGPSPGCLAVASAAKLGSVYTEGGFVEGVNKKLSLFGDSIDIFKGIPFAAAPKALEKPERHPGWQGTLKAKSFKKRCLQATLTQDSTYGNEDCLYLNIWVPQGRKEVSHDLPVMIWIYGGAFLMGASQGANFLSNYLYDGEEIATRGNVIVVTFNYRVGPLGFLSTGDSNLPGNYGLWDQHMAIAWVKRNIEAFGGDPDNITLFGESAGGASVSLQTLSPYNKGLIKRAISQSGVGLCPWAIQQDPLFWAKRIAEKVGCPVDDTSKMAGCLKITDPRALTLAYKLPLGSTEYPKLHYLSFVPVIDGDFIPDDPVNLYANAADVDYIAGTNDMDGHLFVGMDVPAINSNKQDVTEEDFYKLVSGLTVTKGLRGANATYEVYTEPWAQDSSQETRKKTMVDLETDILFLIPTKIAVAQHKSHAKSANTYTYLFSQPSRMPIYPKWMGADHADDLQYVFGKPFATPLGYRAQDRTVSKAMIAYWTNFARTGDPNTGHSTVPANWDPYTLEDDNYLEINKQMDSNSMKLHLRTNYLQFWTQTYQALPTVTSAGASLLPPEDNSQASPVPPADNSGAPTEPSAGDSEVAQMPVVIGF

[3] = Dose required for 50 percent inhibition of lecithin cholesterol acyl transferase in vitro in rats at 300 uM; No effect
Oryctolagus cuniculus = assay: Evaluation for the plasma cholesterol lowering in rabbits at the dose 5 mg/kg; assay type: functional, organism-based; set-up: dose 5 mg/kg
Summary of the method: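 Cholesterol-fed New Zealand White rabbits: diet with 0.4% cholesterol and 5% peanut oil for 4 weeks, drug given over the final 3 weeks at a single dose of 5 mg/kg. Read-out is total plasma cholesterol (mg/dL) against untreated controls, mean ± standard deviation, n = 5 per group.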

Cricetinae gen. sp. = assay: Effects on cholesterol absorption in hamsters; assay type: functional, organism-based; conditions: Cricetulus griseus
Summary of the method: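 Cholesterol-fed hamsters received radiolabeled cholesterol in a liquid diet together with the drug, and untreated controls were included. Animals were sacrificed 24 h later. Absorption inhibition was estimated from plasma and liver radioactivity relative to controls. Dose-response studies gave ED50, and chow-fed hamsters were also tested.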

[4] = Dose required for 50 percent inhibition of rat Pancreatic cholesterol esterase in vitro No effect at 300 uM
[5] = target: T3, 3-hydroxy-3-methylglutaryl-coenzyme A reductase (Rattus norvegicus) (UniProt P51639); assay: Dose required for 50 percent inhibition of 3-Hydroxy-3-methylglutaryl coenzyme A reductase in vitro in rats at 100 uM; No effect
T3 sequence (whole entry): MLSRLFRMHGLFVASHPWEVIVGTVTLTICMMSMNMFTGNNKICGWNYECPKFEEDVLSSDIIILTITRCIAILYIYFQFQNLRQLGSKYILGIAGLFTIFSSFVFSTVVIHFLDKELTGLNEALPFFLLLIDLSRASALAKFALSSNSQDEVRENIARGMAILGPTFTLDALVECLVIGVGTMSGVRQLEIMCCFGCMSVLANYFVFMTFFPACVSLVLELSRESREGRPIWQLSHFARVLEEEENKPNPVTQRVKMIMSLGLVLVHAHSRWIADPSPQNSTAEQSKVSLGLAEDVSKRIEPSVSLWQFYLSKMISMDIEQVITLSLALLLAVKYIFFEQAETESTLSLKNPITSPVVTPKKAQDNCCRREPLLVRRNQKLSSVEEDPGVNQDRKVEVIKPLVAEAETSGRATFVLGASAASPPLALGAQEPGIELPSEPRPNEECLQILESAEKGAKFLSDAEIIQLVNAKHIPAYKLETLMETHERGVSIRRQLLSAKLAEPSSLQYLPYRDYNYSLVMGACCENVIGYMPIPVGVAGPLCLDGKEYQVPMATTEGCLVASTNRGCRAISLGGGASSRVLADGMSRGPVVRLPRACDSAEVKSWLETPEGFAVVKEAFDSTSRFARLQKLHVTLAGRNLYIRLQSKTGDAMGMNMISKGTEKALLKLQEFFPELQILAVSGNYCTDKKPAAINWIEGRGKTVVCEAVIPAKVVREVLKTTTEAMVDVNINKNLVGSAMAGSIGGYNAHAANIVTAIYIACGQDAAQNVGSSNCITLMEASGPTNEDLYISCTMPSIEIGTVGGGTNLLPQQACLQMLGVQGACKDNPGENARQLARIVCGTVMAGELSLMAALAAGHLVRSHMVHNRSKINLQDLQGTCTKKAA

[6] = Dose required for 50 percent inhibition of lecithin cholesterol acyl transferase in vitro in rats at 30 uM; No effect
[7] = target: T4, Sterol O-acyltransferase 1 (Rattus norvegicus) (UniProt O70536); conditions: 0.135 uM
T4 sequence (whole entry): T1 sequence (O70536 whole entry)

Row | Structure (SMILES) | IC50 [1] | inhibition [2] | inhibition [3] | Level (Oryctolagus cuniculus) | Absorption (Cricetinae gen. sp.) | inhibition [4] | inhibition [5] | inhibition [6] | inhibition [7]
1 | CCCCCCCCC(SCCCCCC)C(=O)Nc1c(SC)cc(C)nc1SC (single isomer, unassigned) | 160 nM |  |  |  |  |  |  |  | 
2 | CCCCCCCC[C@@H](SCCCCCC)C(=O)Nc1c(SC)ccc2ncccc12 | 750 nM |  |  |  |  |  |  |  | 
3 | CCCCCCCC[C@H](SCCCCCC)C(=O)Nc1c(SC)cc(C)nc1SC | 22 nM | inactive | inactive | 98 mg/dL | 0.009 mg/kg | inactive |  |  | 
4 | CCCCCCCC[C@H](SCCCCCC)C(=O)Nc1c(SC)ccc2ncccc12 | 135 nM |  |  | 123 mg/dL | 0.24 mg/kg |  | inactive | inactive | 50%

Source: ChEMBL document CHEMBL1127642, “Potent, selective, and systemically-available inhibitors of acyl-coenzyme A:cholesterol acyl transferase (ACAT)” (J Med Chem, 1994)
